Active and inactive are the calls of the source. The calls are words filed in the database; no cut-off is given here.
Experiments:
Rattus norvegicus [1] = experiment: Acute toxicity in Sprague-Dawley rat assessed as motor impairment at 300 mg/kg, ip after 0.5 hrs; type: organism-based; set-up: dose 300 mg/kg, route intraperitoneal; settings: in vivo
Method in brief: (§1)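 Male albino Sprague Dawley rats, two per dose, given test compound i.p. as a suspension in 0.5% methyl cellulose. Behaviour was closely observed and recorded over 4 h to detect acute motor impairment. Values are scored as animals toxic over animals tested at each time point.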

Rattus norvegicus [2] = experiment: Acute toxicity in Sprague-Dawley rat assessed as motor impairment at 600 mg/kg, ip after 4 hrs; type: organism-based; set-up: dose 600 mg/kg, route intraperitoneal; settings: in vivo; method in brief: as §1
Rattus norvegicus [3] = experiment: Acute toxicity in Sprague-Dawley rat assessed as motor impairment at 300 mg/kg, ip after 2 hrs; type: organism-based; set-up: dose 300 mg/kg, route intraperitoneal; settings: in vivo; method in brief: as §1
Rattus norvegicus [4] = experiment: Acute toxicity in Sprague-Dawley rat assessed as motor impairment at 100 mg/kg, ip after 1 hr; type: organism-based; set-up: dose 100 mg/kg, route intraperitoneal; settings: in vivo; method in brief: as §1
Rattus norvegicus [5] = experiment: Acute toxicity in Sprague-Dawley rat assessed as motor impairment at 600 mg/kg, ip after 2 hrs; type: organism-based; set-up: dose 600 mg/kg, route intraperitoneal; settings: in vivo; method in brief: as §1
Rattus norvegicus [6] = experiment: Acute toxicity in Sprague-Dawley rat assessed as motor impairment at 300 mg/kg, ip after 0.25 hrs; type: organism-based; set-up: dose 300 mg/kg, route intraperitoneal; settings: in vivo; method in brief: as §1
Rattus norvegicus [7] = experiment: Acute toxicity in Sprague-Dawley rat assessed as motor impairment at 600 mg/kg, ip after 0.25 hrs; type: organism-based; set-up: dose 600 mg/kg, route intraperitoneal; settings: in vivo; method in brief: as §1
Rattus norvegicus [8] = experiment: Acute toxicity in Sprague-Dawley rat assessed as motor impairment at 100 mg/kg, ip after 0.5 hrs; type: organism-based; set-up: dose 100 mg/kg, route intraperitoneal; settings: in vivo; method in brief: as §1
Rattus norvegicus [9] = experiment: Acute toxicity in Sprague-Dawley rat assessed as motor impairment at 100 mg/kg, ip after 0.25 hrs; type: organism-based; set-up: dose 100 mg/kg, route intraperitoneal; settings: in vivo; method in brief: as §1
Rattus norvegicus [10] = experiment: Toxicity in Sprague-Dawley rat assessed as change in body weight at 600 mg/kg, ip measured after 24 hrs of clonus of one of the fore limbs seizure stage in protected rat; type: organism-based; set-up: dose 600 mg/kg, route intraperitoneal; settings: in vivo
Method in brief: (§2)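 Male Sprague Dawley rats (150–180 g) dosed i.p. then challenged with pilocarpine; body weight change measured 24 h after first Stage III seizure, split by protected and non-protected rats, given ± S.E.M.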

Rattus norvegicus [11] = experiment: Acute toxicity in Sprague-Dawley rat assessed as motor impairment at 100 mg/kg, ip after 2 hrs; type: organism-based; set-up: dose 100 mg/kg, route intraperitoneal; settings: in vivo; method in brief: as §1
Rattus norvegicus [12] = experiment: Acute toxicity in Sprague-Dawley rat assessed as motor impairment at 100 mg/kg, ip after 4 hrs; type: organism-based; set-up: dose 100 mg/kg, route intraperitoneal; settings: in vivo; method in brief: as §1
Rattus norvegicus [13] = experiment: Acute toxicity in Sprague-Dawley rat assessed as motor impairment at 300 mg/kg, ip after 4 hrs; type: organism-based; set-up: dose 300 mg/kg, route intraperitoneal; settings: in vivo; method in brief: as §1
Rattus norvegicus [14] = experiment: Acute toxicity in Sprague-Dawley rat assessed as motor impairment at 300 mg/kg, ip after 1 hr; type: organism-based; set-up: dose 300 mg/kg, route intraperitoneal; settings: in vivo; method in brief: as §1
[15] = Octanol-phosphate buffer partition coefficient, log P of the compound at 5 mg, after 24 hrs by UV spectroscopic analysis; type: physicochemical
Method in brief: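 5 mg compound added to 10 mL octanol plus 10 mL phosphate buffer in stoppered tube, mechanically shaken 24 h at room temperature, then left in separating funnel 6 h to equilibrate.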

Rattus norvegicus [16] = experiment: Acute toxicity in Sprague-Dawley rat assessed as motor impairment at 600 mg/kg, ip after 0.5 hrs; type: organism-based; set-up: dose 600 mg/kg, route intraperitoneal; settings: in vivo; method in brief: as §1
Rattus norvegicus [17] = experiment: Toxicity in Sprague-Dawley rat assessed as change in body weight at 600 mg/kg, ip measured after 24 hrs of clonus of one of the fore limbs seizure stage in non-protected rat; type: organism-based; set-up: dose 600 mg/kg, route intraperitoneal; settings: in vivo; method in brief: as §2
Mus musculus [18] = experiment: Neurotoxicity in albino CF-1 mouse assessed as motor impairment at 300 mg/kg, ip after 4 hrs by rotarod test; type: toxicity, organism-based; set-up: dose 300 mg/kg, route intraperitoneal; settings: in vivo
Method in brief: (§3)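 Minimal motor impairment in male CF-1 mice by rotorod after i.p. dosing; toxic if animal falls off rotating rod 3 times within 1 min. Screen doses 30, 100, 300 mg/kg; quantitative TD50 (95% confidence interval) determined at time of peak effect.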

Mus musculus [19] = experiment: Neurotoxicity in albino CF-1 mouse assessed as motor impairment at 300 mg/kg, ip after 0.5 hrs by rotarod test; type: toxicity, organism-based; set-up: dose 300 mg/kg, route intraperitoneal; settings: in vivo; method in brief: as §3
Rattus norvegicus [20] = experiment: Acute toxicity in Sprague-Dawley rat assessed as motor impairment at 600 mg/kg, ip after 1 hr; type: organism-based; set-up: dose 600 mg/kg, route intraperitoneal; settings: in vivo; method in brief: as §1
Mus musculus [21] = experiment: Anticonvulsant activity in ip dosed albino CF-1 mouse assessed as dose required to protect against maximal electroshock-induced seizures after 2 hrs; type: functional
Method in brief: (§4)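 Male CF-1 mice (18–25 g), i.p. in 0.5% methyl cellulose at 30, 100 and 300 mg/kg; MES: 60 Hz, 50 mA, 0.2 s through tetracaine-primed corneal electrodes; protection = abolished hind limb tonic extension. Value given as minimum dose active in half or more of mice.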

Mus musculus [22] = experiment: Anticonvulsant activity in ip dosed albino CF-1 mouse assessed as dose required to protect against maximal electroshock-induced seizures after 4 hrs; type: functional; method in brief: as §4
Mus musculus [23] = experiment: Anticonvulsant activity in ip dosed albino CF-1 mouse assessed as dose required to protect against maximal electroshock-induced seizures after 0.5 hrs; type: functional; method in brief: as §4
Mus musculus [24] = experiment: Neurotoxicity in ip dosed albino CF-1 mouse assessed as dose required to cause motor impairment after 4 hrs by rotarod test; type: toxicity, organism-based; settings: in vivo; method in brief: as §3
Mus musculus [25] = experiment: Neurotoxicity in ip dosed albino CF-1 mouse assessed as dose required to cause motor impairment after 0.5 hrs by rotarod test; type: toxicity, organism-based; settings: in vivo; method in brief: as §3
Mus musculus [26] = experiment: Anticonvulsant activity in albino CF-1 mouse assessed as protection against subcutaneous metrazol-induced seizures at 300 mg/kg, ip after 4 hrs; type: functional, organism-based; set-up: dose 300 mg/kg
Method in brief: (§5)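 Male CF-1 mice, i.p. at 30, 100, 300 mg/kg in 0.5% methyl cellulose; metrazol dose convulsing 97% of animals injected s.c. in midline neck fold, mice isolated and watched 30 min; protected if no 3–5 s clonic spasm episode of limbs, jaws or vibrissae.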

Mus musculus [27] = experiment: Anticonvulsant activity in albino CF-1 mouse assessed as protection against subcutaneous metrazol-induced seizures at 300 mg/kg, ip after 0.5 hrs; type: functional, organism-based; set-up: dose 300 mg/kg; method in brief: as §5

O=C1Nc2ccccc2/C1=N/NC(=O)c1ccncc1
Activity (Rattus norvegicus [1]): Non-toxic
Activity (Rattus norvegicus [2]): Non-toxic
Activity (Rattus norvegicus [3]): Non-toxic
Activity (Rattus norvegicus [4]): Non-toxic
Activity (Rattus norvegicus [5]): Non-toxic
Activity (Rattus norvegicus [6]): Non-toxic
Activity (Rattus norvegicus [7]): Non-toxic
Activity (Rattus norvegicus [8]): Non-toxic
Activity (Rattus norvegicus [9]): Non-toxic
Activity (Rattus norvegicus [10]): Non-toxic
Activity (Rattus norvegicus [11]): Non-toxic
Activity (Rattus norvegicus [12]): Non-toxic
Activity (Rattus norvegicus [13]): Non-toxic
Activity (Rattus norvegicus [14]): Non-toxic
logP at 24 h [15]: 1.12
Activity (Rattus norvegicus [16]): Non-toxic
Activity (Rattus norvegicus [17]): 20 g
Activity (Mus musculus [18]): Non-toxic
Activity (Mus musculus [19]): Non-toxic
Activity (Rattus norvegicus [20]): Non-toxic

O=C1NC(=O)C(c2ccccc2)(c2ccccc2)N1 [PHENYTOIN]
Activity (Mus musculus [21]): 30 mg/kg
Activity (Mus musculus [22]): 30 mg/kg
Activity (Mus musculus [23]): 30 mg/kg
Activity (Mus musculus [24]): 100 mg/kg
Activity (Mus musculus [25]): 100 mg/kg
Activity (Mus musculus [26]): inactive
Activity (Mus musculus [27]): inactive
